These results are taken from ChEMBL document CHEMBL1150393, “Evaluation of radiolabeled (hetero)aromatic analogues of N-(2-diethylaminoethyl)-4-iodobenzamide for imaging and targeted radionuclide therapy of melanoma” (J Med Chem, 2008).

Data set [1] can be described thus: Binding affinity to melanin in water. Details: concentration or dose not given beside the values. The following applies: tested as the 125I-labelled form.
Data set [2] in a line: Binding affinity to melanin in phosphate buffer solution. More on the design: concentration or dose not given beside the values. The following applies: tested as the 125I-labelled form.
A short description of data set [3]: Biodistribution in intestinal content of C57BL/6 mouse bearing mouse B16-F0 cells at 0.74 to 0.92 MBq, iv after 3 hrs. Type of data set: ADME, organism-based. The following applies: in vivo. The procedure, abridged: (§1)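 Male C57BL6 mice with s.c. left-flank B16-F0 melanoma (5 × 10⁵ cells in PBS). Two mice per time point frozen in liquid nitrogen after CO₂ sacrifice. Eight 40 µm whole-body cryosections per mouse read by multiwire proportional counter. cpm/mm² converted to kBq/g and expressed as %ID/g.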

Data set [4] can be described thus: Ratio of drug level in tumor to liver of C57BL/6 mouse bearing mouse B16-F0 cells at 0.74 to 0.92 MBq, iv after 3 hrs. The following applies: in vivo. It is filed as ADME, organism-based. In outline: (§2)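 Tumour and organ radioactive concentrations came from whole-body cryosection counting (40 µm slices, eight per mouse, two mice per time) after tail-vein injection of the [¹²⁵I]-labelled compound (0.1 µmol) into male C57BL6 mice bearing s.c. B16-F0 melanoma. Each value is the ratio of the tumour concentration to the organ concentration.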

The nature of data set [5]: Biodistribution in Stomach content of C57BL/6 mouse bearing mouse B16-F0 cells at 0.74 to 0.92 MBq, iv after 1 hr. Type of data set: ADME, organism-based. The following applies: in vivo. In outline: as §1
In another data set the test system is Kidney. In words: Biodistribution in kidney of C57BL/6 mouse bearing mouse B16-F0 cells at 0.74 to 0.92 MBq, iv after 1 hr. Type of data set: ADME, organism-based. The following applies: in vivo. The procedure, abridged:
as §1

Data set [6] is described as follows: Biodistribution in Stomach content of C57BL/6 mouse bearing mouse B16-F0 cells at 0.74 to 0.92 MBq, iv after 3 hrs. It is filed as ADME, organism-based. The following applies: in vivo. The procedure, abridged: as §1
The nature of data set [7]: Biodistribution in tumor of C57BL/6 mouse bearing mouse B16-F0 cells at 0.74 to 0.92 MBq, iv after 3 hrs. Type of data set: ADME, organism-based, Neoplasm. The following applies: in vivo. In outline:
(§3)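 [¹²⁵I]-labelled compound given iv by tail vein (0.1 µmol per mouse) to male C57BL6 mice bearing s.c. B16-F0 flank tumours (5 × 10⁵ cells in PBS). Two mice per time point were killed by CO₂, frozen in liquid nitrogen and cut into 40 µm cryosections, eight slices per mouse. Slice radioactivity was read on a multiwire proportional counter, converted to kBq/g and reported as %ID/g.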

For the next data set, the system named is Lung. Put plainly: Biodistribution in lung of C57BL/6 mouse bearing mouse B16-F0 cells at 0.74 to 0.92 MBq, iv after 1 hr. The following applies: in vivo. Type of data set: ADME, organism-based. In outline:
as §1

Data set [8] can be described thus: Biodistribution in tumor of C57BL/6 mouse bearing mouse B16-F0 cells at 0.74 to 0.92 MBq, iv after 1 hr. It is filed as ADME, organism-based, Neoplasm. The following applies: in vivo. In outline:
as §3

Data set [9] in a line: Biodistribution in tumor of C57BL/6 mouse bearing mouse B16-F0 cells at 0.74 to 0.92 MBq, iv after 24 hrs. Type of data set: ADME, organism-based, Neoplasm. The following applies: in vivo. The procedure, abridged: as §3
A further data set relates to Spleen. In words: Biodistribution in spleen of C57BL/6 mouse bearing mouse B16-F0 cells at 0.74 to 0.92 MBq, iv after 1 hr. It is filed as ADME, organism-based. The following applies: in vivo. The procedure, abridged:
as §3

Data set [10] can be described thus: Biodistribution in uvea of C57BL/6 mouse bearing mouse B16-F0 cells at 0.74 to 0.92 MBq, iv after 6 hrs. Type of data set: ADME, organism-based, Uveal tract. The following applies: in vivo. The procedure, abridged: as §3
A short description of data set [11]: Ratio of drug level in tumor to liver of C57BL/6 mouse bearing mouse B16-F0 cells at 0.74 to 0.92 MBq, iv after 1 hr. It is filed as ADME, organism-based. The following applies: in vivo. The procedure, abridged: as §2
For data set [12], the system named is Thyroid gland. In words: Biodistribution in thyroid of C57BL/6 mouse bearing mouse B16-F0 cells at 0.74 to 0.92 MBq, iv after 3 hrs. It is filed as ADME, organism-based. The following applies: in vivo. In outline: as §3
A short description of data set [13]: Ratio of drug level in tumor to lung of C57BL/6 mouse bearing mouse B16-F0 cells at 0.74 to 0.92 MBq, iv after 1 hr. It is filed as ADME, organism-based. The following applies: in vivo. In outline:
as §2

The nature of data set [14]: Biodistribution in uvea of C57BL/6 mouse bearing mouse B16-F0 cells at 0.74 to 0.92 MBq, iv after 3 hrs. The following applies: in vivo. Type of data set: ADME, organism-based, Uveal tract. In outline:
as §3

Data set [15] relates to Thyroid gland. Put plainly: Biodistribution in thyroid of C57BL/6 mouse bearing mouse B16-F0 cells at 0.74 to 0.92 MBq, iv after 24 hrs. Type of data set: ADME, organism-based. The following applies: in vivo. The procedure, abridged:
as §3

The nature of data set [16]: Biodistribution in uvea of C57BL/6 mouse bearing mouse B16-F0 cells at 0.74 to 0.92 MBq, iv after 24 hrs. It is filed as ADME, organism-based, Uveal tract. The following applies: in vivo. The procedure, abridged:
as §3

Data set [17] can be described thus: Biodistribution in tumor of C57BL/6 mouse bearing mouse B16-F0 cells at 0.74 to 0.92 MBq, iv after 72 hrs. The following applies: in vivo. It is filed as ADME, organism-based, Neoplasm. In outline:
as §3

Data set [18] concerns Liver. In words: Biodistribution in liver of C57BL/6 mouse bearing mouse B16-F0 cells at 0.74 to 0.92 MBq, iv after 1 hr. Type of data set: ADME, organism-based. The following applies: in vivo. In outline:
as §1

The nature of data set [19]: Biodistribution in tumor of C57BL/6 mouse bearing mouse B16-F0 cells at 0.74 to 0.92 MBq, iv after 6 hrs. Type of data set: ADME, organism-based, Neoplasm. The following applies: in vivo. The procedure, abridged:
as §3

A short description of data set [20]: Biodistribution in intestinal content of C57BL/6 mouse bearing mouse B16-F0 cells at 0.74 to 0.92 MBq, iv after 6 hrs. Type of data set: ADME, organism-based. The following applies: in vivo. The procedure, abridged:
as §1

Data set [21] is described as follows: Biodistribution in Stomach content of C57BL/6 mouse bearing mouse B16-F0 cells at 0.74 to 0.92 MBq, iv after 6 hrs. The following applies: in vivo. It is filed as ADME, organism-based. The procedure, abridged: as §1
The subject of data set [22] is Thyroid gland. Put plainly: Biodistribution in thyroid of C57BL/6 mouse bearing mouse B16-F0 cells at 0.74 to 0.92 MBq, iv after 6 hrs. The following applies: in vivo. It is filed as ADME, organism-based. In outline:
as §3

Another data set has as its system Brain. In words: Biodistribution in brain of C57BL/6 mouse bearing mouse B16-F0 cells at 0.74 to 0.92 MBq, iv after 1 hr. Type of data set: ADME, organism-based. The following applies: in vivo. In outline: as §1
Data set [23] in a line: Biodistribution in uvea of C57BL/6 mouse bearing mouse B16-F0 cells at 0.74 to 0.92 MBq, iv after 1 hr. It is filed as ADME, organism-based, Uveal tract. The following applies: in vivo. The procedure, abridged:
as §3

For data set [24], the system named is Thyroid gland. In words: Biodistribution in thyroid of C57BL/6 mouse bearing mouse B16-F0 cells at 0.74 to 0.92 MBq, iv after 1 hr. Type of data set: ADME, organism-based. The following applies: in vivo. The procedure, abridged:
as §3

For another data set, the system named is Blood. Put plainly: Biodistribution in blood of C57BL/6 mouse bearing mouse B16-F0 cells at 0.74 to 0.92 MBq, iv after 1 hr. Type of data set: ADME, organism-based. The following applies: in vivo. In outline: as §1
Data set [25] is described as follows: Biodistribution in uvea of C57BL/6 mouse bearing mouse B16-F0 cells at 0.74 to 0.92 MBq, iv after 72 hrs. It is filed as ADME, organism-based, Uveal tract. The following applies: in vivo. In outline: as §3
A further data set has as its system Muscle tissue. In words: Biodistribution in muscle of C57BL/6 mouse bearing mouse B16-F0 cells at 0.74 to 0.92 MBq, iv after 1 hr. The following applies: in vivo. It is filed as ADME, organism-based. The procedure, abridged: as §1
Data set [26] is described as follows: Drug excretion in mouse B16-F0 cells bearing C57BL/6 mouse urine at 0.74 to 0.92 MBq, iv after 72 hrs. The following applies: in vivo. It is filed as ADME, organism-based. The procedure, abridged: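 Urine was collected from two B16-F0 tumour-bearing C57BL6 mice for up to 72 h after iv tail-vein injection of the [¹²⁵I]-labelled compound (0.1 µmol). Samples were counted to give cumulative urinary excretion as %ID.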

The nature of data set [27]: Ratio of drug level in tumor to brain of C57BL/6 mouse bearing mouse B16-F0 cells at 0.74 to 0.92 MBq, iv after 1 hr. It is filed as ADME, organism-based. The following applies: in vivo. In outline: as §2
Data set [28] can be described thus: Biodistribution in gall bladder of C57BL/6 mouse bearing mouse B16-F0 cells at 0.74 to 0.92 MBq, iv after 3 hrs. Type of data set: ADME, organism-based. The following applies: in vivo. The procedure, abridged:
as §1

Data set [29] deals with Liver. In words: Biodistribution in liver of C57BL/6 mouse bearing mouse B16-F0 cells at 0.74 to 0.92 MBq, iv after 3 hrs. Type of data set: ADME, organism-based. The following applies: in vivo. The procedure, abridged:
as §1

Data set [30] in a line: Partition coefficient, log P in phosphate buffer solution at pH 7.4. It is filed as physicochemical. In outline:
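Shake-flask partition: 50 µM [¹²⁵I]-labelled compound in phosphate buffer pH 7.4 was mixed with 2 mL n-octanol. Each phase was γ-counted, P was taken as the octanol/buffer activity ratio, and log P was reported.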

Data set [31] is described as follows: Biodistribution in intestinal content of C57BL/6 mouse bearing mouse B16-F0 cells at 0.74 to 0.92 MBq, iv after 1 hr. The following applies: in vivo. It is filed as ADME, organism-based. In outline: as §1

Take `CCN(CC)CCNC(=O)c1ccc(I)nc1`: the figures for the Activity in data set [1] and in data set [2] were 28.1% and 3.5%, respectively.

Take `CCN(CC)CCNC(=O)c1cc2c(I)cccc2s1`: the Activity in data set [1] was 87.6%; in data set [2], 56.1%.

As to `CCN(CC)CCNC(=O)c1nc2cc(I)ccc2[nH]1`, the Activity amounted to 84.5% in [1] and 47.1% in [2].

Broadly, the logD is the decadic logarithm of the distribution of all forms, ionised or not, between an organic phase and buffer at a given pH. Take `CCN(CC)CCNC(=O)c1cc2c([125I])cccc2s1.Cl`: the Drug uptake in [3] stood at 73.02 % ID/g; in data set [5], 20 % ID/g; in the data set on Kidney it was 5.61 % ID/g; in data set [6], 5.93 % ID/g; in data set [7], 10 % ID/g; with Lung it was 3.69 % ID/g. Also, the Drug uptake in [8] turned out to be 12.5 % ID/g; in data set [9] it was 7.3 % ID/g; in the data set with Spleen it was 3.88 % ID/g; in data set [10], 16.29 % ID/g; with Thyroid gland [12], 67.21 % ID/g; in data set [14] it was 19.51 % ID/g. In addition, the Drug uptake with Thyroid gland [15] is given as 79.82 % ID/g; in data set [16], 11.06 % ID/g; in data set [17], 1.7 % ID/g; in the data set with Liver [18] it was 2.21 % ID/g; in data set [19], 8.7 % ID/g; in data set [20] it was 37.7 % ID/g. The Drug uptake in data set [21] is on record as 18.77 % ID/g; with Thyroid gland [22], 139.12 % ID/g; with Brain it was 0.81 % ID/g; in data set [23] it was 16.09 % ID/g; with Thyroid gland [24], 24.03 % ID/g; in the data set on Blood, 1.37 % ID/g. Moreover, the Drug uptake in data set [25] was 9.22 % ID/g; in the data set on Muscle tissue, 0.77 % ID/g; in data set [28], 65.56 % ID/g; in the data set on Liver [29] it was 1.25 % ID/g; in data set [31] it was 71.13 % ID/g. Moreover, the Ratio in data set [4] was determined as 7.98; in [11] it was 5.64; in [13], 3.38; in data set [27] it was 15.4. Also, in data set [26], the Activity is given as 52.6%. In data set [30], the log distribution coefficient (logD) worked out at 1.54.

For `CCN(CC)CCNC(=O)c1cc2c(I)cccc2cn1`, the Activity was 87% in data set [1] and 45.2% in data set [2].

As to `CCN(CC)CCNC(=O)c1ccc2cncc(I)c2n1`, the results for the Activity in data set [1] and in [2] were 44.8% and 35.3%, respectively.

Regarding `CCN(CC)CCNC(=O)c1cnc2cc(I)ccc2n1`, the Activity in [1] was 67.4%; in data set [2], 47.3%.

Consider `CCN(CC)CCNC(=O)c1ccc2cc(I)ccc2c1`, for which the Activity in data set [1] was 80.8%; in data set [2], 50.9%.
